Biological target: T1, C-X-C chemokine receptor type 4 (Homo sapiens, UniProt P61073)
Assay: Competitive inhibition of [125I]-CXCL12 binding to CXCR4 in human Jurkat cells at 1 uM in absence of ZnCl2 after 2 hrs by gamma counting analysis relative to control
Format: cell-based
Conditions: not given

T1 sequence (P61073 whole entry): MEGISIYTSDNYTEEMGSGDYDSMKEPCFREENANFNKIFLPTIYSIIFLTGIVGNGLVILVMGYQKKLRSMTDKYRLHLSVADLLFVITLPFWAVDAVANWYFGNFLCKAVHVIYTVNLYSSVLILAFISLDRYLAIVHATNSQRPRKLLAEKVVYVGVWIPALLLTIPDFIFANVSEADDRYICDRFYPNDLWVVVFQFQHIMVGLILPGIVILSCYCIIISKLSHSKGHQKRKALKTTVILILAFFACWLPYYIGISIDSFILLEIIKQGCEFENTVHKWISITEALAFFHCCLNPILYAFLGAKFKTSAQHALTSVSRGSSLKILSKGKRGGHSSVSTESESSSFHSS

First: c1ccc(CN(Cc2ccc(-c3ccc(CN4CCCNCCNCCCNCC4)cc3)cc2)Cc2ccccn2)nc1
Second: c1ccc(CN(Cc2ccc(-c3ccc(CN4CCCNCCNCCCNCC4)cc3)nc2)Cc2ccccn2)nc1
The inhibition of the first is higher: 33.9% for the first, 27% for the second.

Compared with `c1ccc(CN(Cc2ccc3cc(CN4CCCNCCNCCCNCC4)ccc3c2)Cc2ccccn2)nc1`, `c1ccc(CN(Cc2ccc3nc(CN4CCCNCCNCCCNCC4)ccc3c2)Cc2ccccn2)nc1` is lower in inhibition: 98.2% for the first, 81% for the second.

Compared with `c1ccc(CN(Cc2ccccn2)Cc2ccccc2-c2ccc(CN3CCCNCCNCCCNCC3)cc2)nc1`, `c1ccc(CN(Cc2ccnc(-c3cc(CN4CCCNCCNCCCNCC4)ccn3)c2)Cc2ccccn2)nc1` is higher in inhibition: 79.9% for the first, 100% for the second.

Test system: not listed separately
Assay: Cytotoxicity against human MT4 cells in absence of ZnCl2
Format: cell-based
Conditions: not given

Going from `c1ccc(CN(Cc2ccc(-c3ccc(CN4CCCNCCNCCCNCC4)cc3)cc2)Cc2ccccn2)nc1` to `c1ccc(CN(Cc2ccc(-c3ccc(CN4CCCNCCNCCCNCC4)cc3)nc2)Cc2ccccn2)nc1`, the CC50 rises from 4800 nM to greater than 10000 nM.

`c1ccc(CN(Cc2ccc3cc(CN4CCCNCCNCCCNCC4)ccc3c2)Cc2ccccn2)nc1` and `c1ccc(CN(Cc2ccc3nc(CN4CCCNCCNCCCNCC4)ccc3c2)Cc2ccccn2)nc1` cannot be ordered by CC50: greater than 10000 nM for the first, greater than 10000 nM for the second.

`c1ccc(CN(Cc2ccccn2)Cc2ccccc2-c2ccc(CN3CCCNCCNCCCNCC3)cc2)nc1` and `c1ccc(CN(Cc2ccnc(-c3cc(CN4CCCNCCNCCCNCC4)ccn3)c2)Cc2ccccn2)nc1` cannot be ordered by CC50: greater than 10000 nM for the first, greater than 10000 nM for the second.

Biological target: T1, C-X-C chemokine receptor type 4
Assay: Competitive inhibition of [125I]-CXCL12 binding to CXCR4 in human Jurkat cells at 1 uM in presence of ZnCl2 after 2 hrs by gamma counting analysis relative to control
Format: cell-based
Conditions: not given

Going from `c1ccc(CN(Cc2ccc(-c3ccc(CN4CCCNCCNCCCNCC4)cc3)cc2)Cc2ccccn2)nc1` to `c1ccc(CN(Cc2ccc(-c3ccc(CN4CCCNCCNCCCNCC4)cc3)nc2)Cc2ccccn2)nc1`, the inhibition rises from 85.5% to 105%.

Compared with `c1ccc(CN(Cc2ccc3cc(CN4CCCNCCNCCCNCC4)ccc3c2)Cc2ccccn2)nc1`, `c1ccc(CN(Cc2ccc3nc(CN4CCCNCCNCCCNCC4)ccc3c2)Cc2ccccn2)nc1` is higher in inhibition: 99.6% for the first, 110% for the second.

Compared with `c1ccc(CN(Cc2ccccn2)Cc2ccccc2-c2ccc(CN3CCCNCCNCCCNCC3)cc2)nc1`, `c1ccc(CN(Cc2ccnc(-c3cc(CN4CCCNCCNCCCNCC4)ccn3)c2)Cc2ccccn2)nc1` is higher in inhibition: 84.1% for the first, 99.2% for the second.

Biological target: T1, C-X-C chemokine receptor type 4
Assay: Competitive inhibition of TAMRAAc-TZ14011 binding to CXCR4 (unknown origin) expressed in CHO cells at 1 uM in absence of ZnCl2 by NanoBRET assay relative to control
Format: cell-based
Conditions: not given
Method in brief: (§1)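 Single-point competition in CHO cells stably expressing N-terminally Nluc-tagged CXCR4 (5 x 10^4 cells, seeded 24 h earlier at 37 °C, 5% CO2, medium then replaced with OptiMEM). Cells were incubated with 10 nM TAMRA-Ac-TZ14011 plus 1 µM compound, without or with 10 µM ZnCl2 (10 eq), for 1 h at 25 °C. Furimazine was added and BRET read as acceptor (>610 nm) over donor (460 nm). Inhibition is relative to no compound and to excess Ac-TZ14011; mean ± SEM, n = 3.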

Going from `c1ccc(CN(Cc2ccc(-c3ccc(CN4CCCNCCNCCCNCC4)cc3)cc2)Cc2ccccn2)nc1` to `c1ccc(CN(Cc2ccc(-c3ccc(CN4CCCNCCNCCCNCC4)cc3)nc2)Cc2ccccn2)nc1`, the inhibition rises from 51.1% to 89.1%.

First: c1ccc(CN(Cc2ccc3cc(CN4CCCNCCNCCCNCC4)ccc3c2)Cc2ccccn2)nc1
Second: c1ccc(CN(Cc2ccc3nc(CN4CCCNCCNCCCNCC4)ccc3c2)Cc2ccccn2)nc1
The inhibition of the first is lower: 80.7% for the first, 81.1% for the second.

Going from `c1ccc(CN(Cc2ccccn2)Cc2ccccc2-c2ccc(CN3CCCNCCNCCCNCC3)cc2)nc1` to `c1ccc(CN(Cc2ccnc(-c3cc(CN4CCCNCCNCCCNCC4)ccn3)c2)Cc2ccccn2)nc1`, the inhibition rises from 64.6% to 88.5%.

Test system: Human immunodeficiency virus 1
Assay: Antiviral activity against R5 tropic HIV-1 NL(AD8) infected in human MT4 cells assessed as protection against virus-induced cytopathic effect at 10 uM in absence of ZnCl2 after 5 days by MTT assay
Format: functional
Conditions: Human immunodeficiency virus 1, NL(AD8), MT4, 120 h

`c1ccc(CN(Cc2ccc(-c3ccc(CN4CCCNCCNCCCNCC4)cc3)cc2)Cc2ccccn2)nc1` and `c1ccc(CN(Cc2ccc(-c3ccc(CN4CCCNCCNCCCNCC4)cc3)nc2)Cc2ccccn2)nc1` cannot be ordered by inhibition at 10 µM: less than 30% for the first, less than 30% for the second.

`c1ccc(CN(Cc2ccc3cc(CN4CCCNCCNCCCNCC4)ccc3c2)Cc2ccccn2)nc1` and `c1ccc(CN(Cc2ccnc(-c3cc(CN4CCCNCCNCCCNCC4)ccn3)c2)Cc2ccccn2)nc1` cannot be ordered by inhibition at 10 µM: less than 30% for the first, less than 30% for the second.

Molecule `c1ccc(CN(Cc2ccccn2)Cc2ccccc2-c2ccc(CN3CCCNCCNCCCNCC3)cc2)nc1` has an inhibition at 10 µM of less than 30%.

Biological target: T1, C-X-C chemokine receptor type 4
Assay: Competitive inhibition of TAMRAAc-TZ14011 binding to CXCR4 (unknown origin) expressed in CHO cells in presence of ZnCl2 by NanoBRET assay relative to control
Format: cell-based
Conditions: not given
Method in brief: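 Cells were incubated with 10 nM TAMRA-Ac-TZ14011 and compound plus ZnCl2 (10 eq). Furimazine was added and BRET ratio taken as >610 nm over 460 nm emission. Inhibition is scaled between no compound and excess Ac-TZ14011.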

Molecule `c1ccc(CN(Cc2ccc3cc(CN4CCCNCCNCCCNCC4)ccc3c2)Cc2ccccn2)nc1` has an IC50 of 10 nM.

Biological target: T1, C-X-C chemokine receptor type 4
Assay: Competitive inhibition of TAMRAAc-TZ14011 binding to CXCR4 (unknown origin) expressed in CHO cells at 1 uM in presence of ZnCl2 by NanoBRET assay relative to control
Format: cell-based
Conditions: not given
Method in brief: as §1

First: c1ccc(CN(Cc2ccc(-c3ccc(CN4CCCNCCNCCCNCC4)cc3)cc2)Cc2ccccn2)nc1
Second: c1ccc(CN(Cc2ccc(-c3ccc(CN4CCCNCCNCCCNCC4)cc3)nc2)Cc2ccccn2)nc1
The inhibition of the first is lower: 87.9% for the first, 102% for the second.

Compared with `c1ccc(CN(Cc2ccc3cc(CN4CCCNCCNCCCNCC4)ccc3c2)Cc2ccccn2)nc1`, `c1ccc(CN(Cc2ccc3nc(CN4CCCNCCNCCCNCC4)ccc3c2)Cc2ccccn2)nc1` is higher in inhibition: 89.9% for the first, 101% for the second.

Compared with `c1ccc(CN(Cc2ccccn2)Cc2ccccc2-c2ccc(CN3CCCNCCNCCCNCC3)cc2)nc1`, `c1ccc(CN(Cc2ccnc(-c3cc(CN4CCCNCCNCCCNCC4)ccn3)c2)Cc2ccccn2)nc1` is higher in inhibition: 87.5% for the first, 92.2% for the second.

Test system: not listed separately
Assay: Cytotoxicity against human MT4 cells in presence of ZnCl2
Format: cell-based
Conditions: not given
Method in brief: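 MT-4 viability with compound plus ZnCl2 (10 eq). CC50 is the concentration giving 50% reduction in viable cells; mean of at least three independent experiments.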

`c1ccc(CN(Cc2ccc3cc(CN4CCCNCCNCCCNCC4)ccc3c2)Cc2ccccn2)nc1` showed a CC50 greater than 10000 nM.

Test system: Human immunodeficiency virus 1
Assay: Antiviral activity against X4 tropic HIV-1 NL4-3 infected in human MT4 cells assessed as protection against virus-induced cytopathic effect in absence of ZnCl2 after 5 days by MTT assay
Format: functional, organism-based
Conditions: Human immunodeficiency virus 1, NL4-3, MT4, 120 h
Method in brief: (§2)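 Protection of MT-4 cells from X4 HIV-1 NL4-3 cytopathicity. Infected cells (MOI 0.001, 2.0 × 10^4 cells/well) received graded compound concentrations, without or with ZnCl2 (10 eq), for 5 days at 37 °C. Viable cells were counted by MTT. EC50 is the concentration giving 50% protection; mean of at least three independent experiments.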

`c1ccc(CN(Cc2ccc(-c3ccc(CN4CCCNCCNCCCNCC4)cc3)cc2)Cc2ccccn2)nc1` and `c1ccc(CN(Cc2ccc(-c3ccc(CN4CCCNCCNCCCNCC4)cc3)nc2)Cc2ccccn2)nc1` are within 1.5-fold of each other in EC50: 780 nM for the first, 590 nM for the second.

First: c1ccc(CN(Cc2ccc3cc(CN4CCCNCCNCCCNCC4)ccc3c2)Cc2ccccn2)nc1
Second: c1ccc(CN(Cc2ccc3nc(CN4CCCNCCNCCCNCC4)ccc3c2)Cc2ccccn2)nc1
The EC50 of the first is lower: 470 nM for the first, greater than 970 nM for the second.

Compared with `c1ccc(CN(Cc2ccccn2)Cc2ccccc2-c2ccc(CN3CCCNCCNCCCNCC3)cc2)nc1`, `c1ccc(CN(Cc2ccnc(-c3cc(CN4CCCNCCNCCCNCC4)ccn3)c2)Cc2ccccn2)nc1` is 2.8-fold lower in EC50: 2600 nM for the first, 920 nM for the second. The second is the more potent here.

Test system: Human immunodeficiency virus 1
Assay: Antiviral activity against X4 tropic HIV-1 NL4-3 infected in human MT4 cells assessed as protection against virus-induced cytopathic effect in presence of ZnCl2 after 5 days by MTT assay
Format: functional, organism-based
Conditions: Human immunodeficiency virus 1, NL4-3, MT4, 120 h
Method in brief: as §2

First: c1ccc(CN(Cc2ccc(-c3ccc(CN4CCCNCCNCCCNCC4)cc3)cc2)Cc2ccccn2)nc1
Second: c1ccc(CN(Cc2ccc(-c3ccc(CN4CCCNCCNCCCNCC4)cc3)nc2)Cc2ccccn2)nc1
The EC50 of the first is 7.7-fold higher: 1000 nM for the first, 130 nM for the second. The second is the more potent here.

First: c1ccc(CN(Cc2ccc3cc(CN4CCCNCCNCCCNCC4)ccc3c2)Cc2ccccn2)nc1
Second: c1ccc(CN(Cc2ccc3nc(CN4CCCNCCNCCCNCC4)ccc3c2)Cc2ccccn2)nc1
The EC50 of the first is 23-fold lower: 240 nM for the first, 5500 nM for the second. The first is the more potent here.

First: c1ccc(CN(Cc2ccccn2)Cc2ccccc2-c2ccc(CN3CCCNCCNCCCNCC3)cc2)nc1
Second: c1ccc(CN(Cc2ccnc(-c3cc(CN4CCCNCCNCCCNCC4)ccn3)c2)Cc2ccccn2)nc1
The EC50 of the first is 4.5-fold higher: 890 nM for the first, 200 nM for the second. The second is the more potent here.

Test system: Human immunodeficiency virus 1
Assay: Antiviral activity against R5 tropic HIV-1 NL(AD8) infected in human MT4 cells assessed as protection against virus-induced cytopathic effect at 10 uM in presence of ZnCl2 after 5 days by MTT assay
Format: functional
Conditions: Human immunodeficiency virus 1, NL(AD8), MT4, 120 h

`c1ccc(CN(Cc2ccc(-c3ccc(CN4CCCNCCNCCCNCC4)cc3)cc2)Cc2ccccn2)nc1` and `c1ccc(CN(Cc2ccc(-c3ccc(CN4CCCNCCNCCCNCC4)cc3)nc2)Cc2ccccn2)nc1` cannot be ordered by inhibition at 10 µM: less than 30% for the first, less than 30% for the second.

`c1ccc(CN(Cc2ccc3cc(CN4CCCNCCNCCCNCC4)ccc3c2)Cc2ccccn2)nc1` and `c1ccc(CN(Cc2ccnc(-c3cc(CN4CCCNCCNCCCNCC4)ccn3)c2)Cc2ccccn2)nc1` cannot be ordered by inhibition at 10 µM: less than 30% for the first, less than 30% for the second.

For `c1ccc(CN(Cc2ccccn2)Cc2ccccc2-c2ccc(CN3CCCNCCNCCCNCC3)cc2)nc1`, the inhibition at 10 µM was less than 30%.
